An excerpt weighted towards active compounds, which were near 7.1% of everything screened.
HUVEC prolif 384 = inhibitors of HUVEC proliferation, primary screen, cell-based, 384-well. CellTiter-Glo luminescence, 72 h; stronger effect = lower value. viability, % at 10 µM (by protocol). actives 1.1% (n = 86,000). AID 648, 2007;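 active = viability at or below 30%; inactive = viability above 30%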;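 also: 100% = median luminescence of DMSO-only cell control wells on each plate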
Fibroblast inh = antiproliferative effect on LL 47 fibroblasts – human, LL 47 cells, CellTiter-Glo luminescence, primary screen; LL 47 human lung fibroblast viability, ATP luminescence; stronger effect = lower value; viability, % at 10 µM; actives 1.1% (n = 85,000);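 active = viability at or below 50% in the single dose screen; inactive = viability above 50%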;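 also: compound exposure lasted 72 h before the ATP readout; 100% = median luminescence of untreated cell-only wells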
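Test system: LL 47 human lung fibroblasts; Quantity: 1,150 cells/well; Buffer or medium: IMEM plus 15% FBS; Dosing: tenfold compound dosing solution, DMSO at 0.1%; Timing: overnight cell rest, 72 h compound treatment at 37 °C; Detection: ATP-based CellTiter-Glo luminescent readout; Read-out basis: viability percentage against median untreated-cell control; Controls: cell-only wells, no compound.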
HCT116 PTEN-null = growth suppression of PTEN-null HCT116, primary screen, cell-based, CellTiter-Glo; actives 1.2% (n = 140,000); HCT116 PTEN-null viability, 60 h; stronger effect = lower value; AID 827, 2007; viability, % at 10 µM;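 active = viability at or below a set limit, 4 SD under the median of all tested compounds, cut at about 3.7% in these data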;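 also: PTEN knockout HCT116 line with beta catenin targeted HCT116 as companion control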
H69AR growth 86K = proliferation blockers of H69AR lung cancer cells, primary screen, cell-based, human, 86K library; H69AR lung tumor viability, ATP luminescence, 72 h; stronger effect = lower value; viability, % at 10 µM; actives 6% (n = 85,000);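 active = viability at or below 40%; inactive = viability above 40%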;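 also: multidrug resistant small cell line overexpressing MRP-1 efflux transporter; 100% = mean luminescence of untreated control wells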
bCat KO growth = primary screen for growth suppressors in beta-catenin knockout HCT116 cells (colon tumor, human) | viability, % at 10 µM | HCT116 beta-catenin knockout viability, CellTiter-Glo, 60 h; stronger effect = lower value | AID 818, 2007 | actives 1.5% (n = 140,000);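 active = viability at or under a set limit, the compound median less 4 SD, cut at about 6% in these data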;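 also: 0% = Hyamine 1622 control at 20 µM and 100% = untreated cell control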
Cav32 inh = Cav3.2 calcium influx blockers – cell-based, Fluo-4 calcium fluorescence, FDSS, MLSMR library, primary screen. Voltage-dependent T-type calcium channel subunit alpha-1H (Homo sapiens), O95180. actives 4% (n = 100,000). B-score at 10 µM. Cav3.2-expressing cells; stronger effect = lower value;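 active = single-dose well whose peak fluorescence ratio is a statistical outlier from its plate by either plate-standardised score or position-corrected B-score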
Numbers without * were called inactive; · = no result given.

SMILES | HUVEC prolif 384 | Fibroblast inh | HCT116 PTEN-null | H69AR growth 86K | bCat KO growth | Cav32 inh
O=C(CSc1ncc(-c2ccc(F)cc2)n1Cc1ccco1)Nc1ccc2c(c1)OCO2 | 63 | 101 | 69 | 25* | 65 | -4.8*
O=C(COC(=O)Cc1ccc(Cl)cc1Cl)Nc1ccccc1OC(F)F | · | · | 90 | · | 86 | ·
CCOC(=O)c1ccc(N2C(=O)C=CC2=O)cc1 | 12* | 4.3* | 110 | 1.9* | 97 | 2.4
Cc1cc(C(=O)CSc2nnc(-c3cccs3)o2)c(C)n1-c1ccccc1 | 78 | 99 | 65 | 90 | 50 | -5.1*
CCN1CCc2c(C#N)c(N3CCOCC3)nc(NCc3ccccc3)c2C1 | 85 | 94 | 63 | 74 | 82 | -0.088
COc1ccc(C(NC(=O)C(C)C)c2c(O)ccc3ccccc23)cc1OC (centres undefined) | · | · | 95 | · | 94 | ·
COc1ccc(C(c2nnnn2Cc2ccc(F)cc2)N2CCN(c3ccccc3)CC2)cc1 (centres undefined) | 104 | 89 | 61 | 90 | 71 | -5.8*
Cc1cc(NC(=O)c2ccc3c(c2)C(=O)N(CCC(C)C)C3=O)no1 | 93 | 99 | 68 | 40* | 72 | -0.43
Cc1cc(C)c2cc(CN(Cc3ccco3)C(=O)NCc3ccccc3)c(=O)[nH]c2c1 | 94 | 104 | 65 | 61 | 71 | -7.1*
O=C(NCc1nc2ccccc2[nH]1)C1=C[C@@H](C2CCCCC2)C[C@@H](OCCCCO)O1 | · | · | · | · | · | -1.1
COc1ccccc1OCC(=O)OC/C(O)=C(\C#N)c1nc2ccccc2[nH]1 | · | · | 2.2* | · | 5.5* | ·
CCOc1ccc(NC(=O)c2c(N)n(C)c(=O)[nH]c2=O)cc1 | · | · | · | · | · | 0.052
COc1ccccc1-c1c(C)nn2c(N3CCN(c4ccccc4OC)CC3)cc(C)nc12 | 81 | 106 | 36 | 93 | 15 | -1.4
COc1cccc(C2C3=C(N=c4s/c(=C\c5cccc(O)c5)c(=O)n42)c2ccccc2CC3)c1OC (centres undefined) | · | · | 1.7* | · | 2.4* | ·
Cc1ccc(-c2csc(NC(=O)c3cccc(S(=O)(=O)N4CCN(C)CC4)c3)n2)cc1 | 51 | 74 | 35 | 67 | 29 | 0.4
CC(C)(C)c1ccc(-c2nnc(SCCN3C(=O)c4ccccc4C3=O)o2)cc1 | 103 | 101 | 91 | 102 | 102 | -1.3
CCN(CC)c1cnn(C/C(=N\OC)c2ccc(Cl)cc2)c(=O)c1Br | 93 | 84 | 70 | 80 | 81 | -5.1*
CC1(C)CC(=O)c2c(nc(SCC(=O)Nc3nsc(-c4ccccc4)n3)c(C#N)c2-c2ccccc2)C1 | · | · | 46 | · | 43 | -2.4*
Cc1ccc(S(=O)(=O)n2nc(C)cc2C)cc1 | 80 | 97 | 95 | 89 | 102 | 0.54
C=C(C)CN(CC)c1nc(N)c2c(N)nc3c(c2c1C#N)CC(=O)N3C12CC3CC(CC(C3)C1)C2 | · | · | 33 | · | 27 | -1.8
Cc1cc(NC(=O)c2cccc(S(=O)(=O)N(C)C)c2)n(-c2ccccn2)n1 | 79 | 96 | 101 | 26* | 93 | 0.73
COc1ccc(-c2cc3ccccc3oc2=O)cc1NC(=O)c1ccc(Br)o1 | 48 | 90 | 67 | 32* | 74 | -0.62
Cc1ccc(C)c(N2CCN(c3nnnn3-c3ccccc3)CC2)c1 | 89 | 84 | 37 | 20* | 47 | -2.5
COc1ccccc1-c1nnc(NC(=O)c2ccccc2F)o1 | 96 | 88 | 84 | 1.9* | 69 | -0.67
COc1ccccc1/C=N/NC(=O)CCn1cnc2ccccc21 | · | · | 92 | · | 89 | ·
SMILES | HUVEC prolif 384 | Fibroblast inh | HCT116 PTEN-null | H69AR growth 86K | bCat KO growth | Cav32 inh
CCCCc1ccc(NC(=S)Nc2ccc(Cl)c(S(=O)(=O)N(C)C)c2)cc1 | · | · | 49 | · | 58 | ·
O=C(Oc1cccc2cccnc12)c1ccco1 | 64 | 5.2* | 1.8* | 1.5* | 3.0* | -1.1
c1ccc(-c2nnc3sc(-c4cc5ccccc5o4)nn23)cc1 | 65 | 111 | 108 | 32* | 99 | -0.042
Cc1cc(-n2[nH]c(C)c(C)c2=O)nc(-c2ccccc2O)n1 | 76 | 66 | 13 | 16* | 18 | 0.51
Cc1ccc(-c2noc(CCC(=O)NCCCN3CCN(c4ccc(F)cc4)CC3)n2)cc1 | 75 | 58 | 9 | 27* | 12 | -1.4
COC(=O)c1cc(Br)c(=O)n(Cc2ccc(OC)c(OC)c2)c1 | 96 | 92 | 93 | 107 | 91 | 1.2

Bioassay records (PubChem)
